2 compounds from paper PMC2744899 (Journal of the American Chemical Society, 2009) can be followed below.

By Kd is commonly meant the constant that tells how readily two partners part at equilibrium.

Values joined by “and” are separate entries in the source; they are usually repeats but may differ in a detail not shown here. Equal entries are not always repeated. Some results are limits rather than exact numbers.

Data set [1] is described as follows: Photobleaching of DIR/K7 by Xe lamp irradiation and fluoromodule regeneration. In kind it is physicochemical.
Data set [2] concerns scFv K7 displayed on the yeast cell-surface. Nature of the data set: Fluorescence titration of dye into yeast surface-displayed K7. As to conditions: read-out: Kd Yeast-Displayed K7, 10^7 yeast cells, 1:1 binding model.
Data set [3] in a line: Thermal bleaching by singlet oxygen from sodium molybdate and H2O2. The note with it: for loss of absorbance (bleaching): free dye 1 μM. In kind it is physicochemical. The procedure, abridged: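 Singlet oxygen was generated thermally from 50 mM Na2MoO4 plus 9.8 mM H2O2 (final) at pH 9.0, with ionic strength matched to standard wash buffer. Reactions used 1 µM dye, free (in H2O or D2O, followed by absorbance) or with 1 µM K7. Spectra were taken before molybdate addition, then every 10 min for 40 min.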

Data set [4] is described as follows: Photobleaching by direct irradiation. In kind it is physicochemical. As to conditions: compare Figures 3 and 10, per photons absorbed per dye molecule.

Regarding `CN1/C(=C/C=C/c2cc[n+](CCCS(=O)(=O)[O-])c3ccccc23)C(C)(C)c2ccccc21` [DIR, dimethylindole red], in data set [1] (1:1 DIR/K7 at 250 nM, λ > 455 nm, 15 min, H2O), the “loss of DIR fluorescence after irradiation” value was 55 (±7) % and 55%. Besides, the “fluorescence restored after addition of another equivalent of DIR” value in data set [1] (after 15 min irradiation, one equivalent (250 nM) fresh DIR added) was 89 % of the original value. Further, the dissociation constant Kd in data set [2] worked out at 13.9 ± 3.2 nM. For the same compound, the “bleaching in the presence of K7” value in data set [3] ([Dye] = [K7] = 1 μM, pH 9, 40 min) turned out to be 20%. Moreover, the “loss of absorbance (bleaching)” value in data set [3] (no K7, 90% D2O, pH 9, 40 min) is given as 74%; in data set [3] (no K7, H2O, pH 9, after 40 min reaction), 42%.

With `CN1C(=Cc2cc[n+](C)c3ccccc23)Sc2ccccc21` [TO, thiazole orange], the “photobleaching efficiency relative to DIR and α-CN-DIR” value in data set [4] was more than 100 fold.
